MsrA inhibitor: inhibitors of bovine MsrA. purified bovine MsrA, absorbance read-out. inhibition, % at 15.5 µM. hit rate 0.75% among 360,000. AID 651718; in the data active means inhibition above about 4.5%;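 further: 0% = vehicle wells with enzyme and 100% = reference inhibitor wells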
AHR activator: human AHR activation; P35869; AHR-responsive luciferase reporter cells, luminescence; activation, % at 5 µM; hit rate 2.5% among 320,000; AID 2796; in the data active means activation above about 47%;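 further: 0% = vehicle wells and 100% = reference agonist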
AI-2 QS modul: modulators of Vibrio harveyi AI-2 quorum sensing system; Vibrio harveyi JMH597 AI-2 luminescence/OD600 ratio, 9 h; hits give low values; strain lacks LuxN and CqsS sensors; 0 = neutral-control median; activity change, % at 7.5 µM; hit rate 0.4% among 300,000; AID 2094; in the data active means activity change below about -75%, passing the limit was not always enough;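 further: luminescence divided by OD600 gain over 9 h not by final OD600 alone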
Tb MetRS inh: Trypanosoma brucei MetRS inhibition; purified T. brucei MetRS, ATP depletion, Kinase-Glo luminescence; hit rate 0.4% among 360,000; inhibition, % at 11.9 µM;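 active means inhibition above a per-plate cutoff of the control wells' mean inhibition plus 3 SD, cut at about 5.5% in these data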;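 further: 0% = DMSO wells median and 100% = median of wells with control inhibitor compound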
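Test system – parasite MetRS enzyme · Reagent – substrates ATP, L-methionine and bulk Escherichia coli tRNA · Doses – 11.9 µM compound single dose, 0.9% DMSO · Times – 15 min enzyme-compound preincubation, 2 h reaction, 10 min detection, 25 °C · Signal – Kinase-Glo luminescence, ATP depletion format · Controls – DMSO-only wells as low control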
bovine MsrA act: activates bovine MsrA enzyme | purified bovine MsrA, absorbance read-out | activation, % at 10.6 µM | hit rate 0.3% among 360,000; in the data active means activation above about 7.5%;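 further: 0% = vehicle and 100% = reference activator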
m5-HT2A agonist: agonists of mouse serotonin 5-HT2A receptor (HTR2A); activation, % at 7.6 µM; hit rate 0.66% among 360,000; CHO-K1 mHTR2A beta-arrestin complementation, luminescence; percent of 30 µM serotonin response; P35363;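 active means activation above a run cutoff, the mean activation of all tested compounds plus 3 SD, cut at about 14% in these data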;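 further: 0% = plate median of compound wells and 100% = 30 µM serotonin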
AHR act confirm: human AHR activation, confirmation; activation, % at 9 µM; human cells, AHR-responsive luciferase reporter, luminescence; hit rate 87% among 2,300; shares compounds with AHR activator; in the data active means activation above about 49%;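 further: HepG2 hepatoma cells carrying a DRE-driven firefly luciferase reporter; 0% = vehicle wells and 100% = reference agonist wells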
PXR act counter: counter-screen for AHR activators: human PXR activators | shares compounds with AHR activator | cell-based PXR reporter, luciferase luminescence | activation, % at 11.6 µM | hit rate 88% among 2,300 | AID 434939; in the data active means activation above about 11%;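 further: human hepatoma DPX-2 cells expressing full-length human PXR; 0% = DMSO and 100% = reference agonist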
* marks the source's active call; other numbers are inactive results; ? = inconclusive; . = no result given. Only some compounds are listed: those with a hit (about 4.4% of all), similar ones and a draw of the others.

SMILES	MsrA inhibitor	AHR activator	AI-2 QS modul	Tb MetRS inh	bovine MsrA act	m5-HT2A agonist	AHR act confirm	PXR act counter
CCOC(CNC(=O)c1cccn2c(=O)c3cc(Cl)ccc3nc12)OCC	1	83*	9	0	-2	5	134*	14*
C(/CCc1ccccc1)=N\Nc1nc2ccccc2[nH]1	1	45	1	4	0	2	.	.
Cc1cc(=O)oc2cc(NC(=O)c3ccccc3C(=O)O)ccc12	4	4	15	0	-7	0	.	.
Cc1ccc(/C=N/Nc2ncnc3nc[nH]c23)cc1	3	115*	-8	-1	-7	-3	104*	84*
COc1ccccc1-c1ccc2c(c1)C(C)(Cc1ccccc1C#N)C(=O)N2 (stereo not drawn)	-1	.	.	0	-7	7	.	.
COc1ccccc1CNC(=O)CS(=O)(=O)Cc1ccccc1	-1	-1	17	0	-5	1	.	.
Cc1nn(CC(=O)Nc2ccc(Cl)c(S(=O)(=O)N(C)C)c2)c(C)c1[N+](=O)[O-]	-1	3	-58	1	-5	7	.	.
O=C(CCC(=O)NNc1nc2ccccc2c2nc(-c3ccccc3)nn12)NCCCN1CCOCC1	0	84*	26	-1	-6	1	91*	16*
Cc1ccc(/C=C/C(=O)c2ccccc(=O)c2O)c(C)c1	3	94*	?	-1	-10	-4	12	17*
CCN(c1ccc(OC)cc1)S(=O)(=O)c1nnc(NC(=O)COc2ccccc2)s1	2	9	13	0	-3	0	.	.
CC(C)(C)n1nnnc1CN(Cc1ccco1)Cc1cc2cc3c(cc2[nH]c1=O)OCO3	2	111*	21	0	-12	6	96*	197*
CC1Oc2ccccc2OC1C(=O)Nc1nccs1 (stereo not drawn)	0	80*	4	0	0	3	105*	10*
Clc1cccc(Nc2ncnc3ccc(Br)cc23)c1	0	41	-8	0	-4	5	.	.
CNC(=O)c1cc2c(-c3ccccc3)nn(C)c2s1	0	99*	-2	-1	-6	-2	114*	24*
O=C(CCNC(=O)c1ccco1)Nc1nc2ccccc2s1	1	.	.	-1	-3	-2	.	.
CC(=O)Nc1cc(-c2ccc(CO)cc2)cn2c(-c3ccc(F)c(Cl)c3)cnc12	1	.	.	0	-1	2	.	.
CCCn1c(=N)n(CC(=O)c2ccc(Cl)cc2)c2ccccc21	1	86*	-6	2	-2	-4	80*	31*
Cn1cc(SCC(=O)NC2CCCCC2)c2ccccc21	-2	88*	22	0	0	-3	6	108*
CCOC(=O)N[C@@H](Cc1cccnc1)C(=O)N1CCC[C@H]1C(=O)NCCc1ccccc1Cl	0	.	.	.	.	.	.	.
CCCCCCCCN1C(=O)[C@@H](CC(=O)NCC2CCCCC2)C[C@@]2(C(=O)OC)C1=C[C@H](C1CCCC1)O[C@@H]2C	0	.	.	.	.	.	.	.
CCOC(=O)c1[nH]c2cc3c(cc2c1NC(=O)CN1CCCCC1C)OCO3 (stereo not drawn)	.	97*	6	.	.	.	92*	182*
CC1(C)CSC(C)(C)C(=O)N1	0	.	.	0	-2	3	.	.
O=C(CC1C[C@H](C(=O)N2CCOCC2)[C@@]2(CCC3CCCC3)c3[nH]c4ccccc4c3CCN2C1=O)NCCCn1ccnc1 (stereo partly drawn)	3	2	.	0	-2	-2	.	.
COC(=O)Cc1nnn2c1CC(OC)c1cc(Br)ccc1-2 (stereo not drawn)	0	.	.	.	.	.	.	.
CCN(CC(=O)Nc1ccc(OC)cc1)CC(=O)Nc1sc2c(c1C(=O)OC)CCCC2	0	1	.	0	-1	3	.	.
O=C(Nc1cc(Cl)ccc1-n1cncn1)c1cccs1	1	84*	25	-1	-3	-2	116*	20*
COc1ccc(N)cc1CN1CCN(c2ncc(Cc3ccccc3)cn2)CC1	1	.	.	.	.	.	.	.
